Columns and labels:
Assay type in all cases: functional
RXF 393 = assay: Cytotoxicity against human RXF393 cells assessed as cell growth at 10^-4 M after 48 hrs by SRB assay; settings: RXF 393, 48 h, read-out: Activity
HCT-15 [1] = assay: Cytotoxicity against human HCT15 cells assessed as cell growth at 10^-5 M after 48 hrs by SRB assay; settings: HCT-15, 48 h, read-out: Activity
Summary of the method: (§1)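 NCI-60 five-dose screen. Cells were grown in RPMI 1640 with 5% FBS and seeded at 5000–40,000 cells/well according to doubling time. They were pre-incubated 24 h at 37 °C in 5% CO₂, and time-zero (Tz) plates were TCA-fixed at drug addition. Five 10-fold dilutions of DMSO stock were applied for 48 h. Read-out was SRB staining, 515 nm absorbance, with percent growth calculated versus Tz and untreated control.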

OVCAR-4 = assay: Cytotoxicity against human OVCAR4 cells assessed as cell growth at 10^-8 M after 48 hrs by SRB assay; settings: OVCAR-4, 48 h, read-out: Activity
SW-620 [2] = assay: Cytotoxicity against human SW620 cells assessed as cell growth at 10^-5 M after 48 hrs by SRB assay; settings: SW-620, 48 h, read-out: Activity
MDA-MB-435 = assay: Cytotoxicity against human MDA-MB-435 cells assessed as cell growth at 10^-8 M after 48 hrs by SRB assay; settings: MDA-MB-435, 48 h, read-out: Activity
LOX IMVI = assay: Cytotoxicity against human LOXIMVI cells assessed as cell growth at 10^-7 M after 48 hrs by SRB assay; settings: read-out: Activity
HCT-15 [3] = assay: Cytotoxicity against human HCT15 cells assessed as cell growth at 10^-4 M after 48 hrs by SRB assay; settings: HCT-15, 48 h, read-out: Activity; summary of the method: as §1
UACC-257 = assay: Cytotoxicity against human UACC257 cells assessed as cell growth at 10^-8 M after 48 hrs by SRB assay; settings: UACC-257, 48 h, read-out: Activity
[4] = Cytotoxicity against human Hs 578T cells assessed as cell growth at 10^-8 M after 48 hrs by SRB assay; settings: read-out: Activity; summary of the method: as §1
HL-60 [5] = assay: Growth inhibition of human HL60 cells after 48 hrs by SRB assay; settings: HL-60, 48 h
Summary of the method: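 Leukemia suspension lines grown in RPMI 1640 with 5% FBS, seeded at 5000–40,000 cells/well, and preincubated 24 h at 37 °C, 5% CO2. Compound, stocked in DMSO, given either once at 10^-5 M or at five 10-fold dilutions for 48 h. Settled cells fixed with 80% TCA (final 16%), stained with SRB, and read at 515 nm. GI50 calculated against time-zero and control growth.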

HCC 2998 = assay: Cytotoxicity against human HCC2998 cells assessed as cell growth at 10^-6 M after 48 hrs by SRB assay; settings: HCC 2998, 48 h, read-out: Activity; summary of the method: as §1
NCI-H460 = assay: Cytotoxicity against human NCI-H460 cells assessed as cell growth at 10^-5 M after 48 hrs by SRB assay; settings: NCI-H460, 48 h, read-out: Activity
UO-31 [6] = assay: Cytotoxicity against human UO31 cells assessed as cell growth at 10^-4 M after 48 hrs by SRB assay; settings: UO-31, 48 h, read-out: Activity
MDA-MB-231 [7] = assay: Cytotoxicity against human MDA-MB-231 cells assessed as cell growth at 10^-4 M after 48 hrs by SRB assay; settings: MDA-MB-231, 48 h, read-out: Activity
PC-3 = assay: Cytotoxicity against human PC3 cells assessed as cell growth at 10^-6 M after 48 hrs by SRB assay; settings: PC-3, 48 h, read-out: Activity
HL-60 [8] = assay: Cytotoxicity against human HL60 cells assessed as cell growth at 10^-6 M after 48 hrs by SRB assay; settings: HL-60, 48 h, read-out: Activity; summary of the method: as §1
SF-268 = assay: Cytotoxicity against human SF268 cells assessed as cell growth at 10^-7 M after 48 hrs by SRB assay; settings: SF-268, 48 h, read-out: Activity
786-0 = assay: Growth inhibition of human 786-0 cells after 48 hrs by SRB assay; settings: 786-0, 48 h
Summary of the method: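 Same 48 h NCI-60 five-dose SRB protocol. Adherent lines were fixed with cold TCA at 10% final; suspension lines such as CCRF-CEM were fixed with 16% final TCA. Stain was 0.4% SRB in 1% acetic acid for 10 min, solubilized in 10 mM Tris base and read at 515 nm. GI50 came from log concentration–growth curves, solving [(Ti−Tz)/(C−Tz)]×100 = 50.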

OVCAR-3 = assay: Cytotoxicity against human OVCAR3 cells assessed as cell growth at 10^-5 M after 48 hrs by SRB assay; settings: OVCAR-3, 48 h, read-out: Activity
ACHN = assay: Cytotoxicity against human ACHN cells assessed as cell growth at 10^-4 M after 48 hrs by SRB assay; settings: read-out: Activity
Summary of the method: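 NCI-60 screen: lines kept in RPMI 1640 with 5% FBS, seeded at 5000–40,000 cells/well by doubling time, preincubated 24 h at 37 °C in 5% CO2. Time-zero plates TCA-fixed at drug addition. DMSO stocks diluted in medium, 48 h exposure. Fixation in cold TCA (final 10% adherent, 16% suspension), 0.4% SRB stain, solubilised in 10 mM Tris base, A515. Percent growth computed against control and time-zero.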

UO-31 [9] = assay: Cytotoxicity against human UO31 cells assessed as cell growth at 10^-8 M after 48 hrs by SRB assay; settings: UO-31, 48 h, read-out: Activity
MDA-MB-231 [10] = assay: Cytotoxicity against human MDA-MB-231 cells assessed as cell growth at 10^-7 M after 48 hrs by SRB assay; settings: MDA-MB-231, 48 h, read-out: Activity
NCI-H226 = assay: Cytotoxicity against human NCI-H226 cells assessed as cell growth at 10^-8 M after 48 hrs by SRB assay; settings: NCI-H226, 48 h, read-out: Activity
MDA-MB-468 = assay: Growth inhibition of human MDA-MB-468 cells after 48 hrs by SRB assay; settings: MDA-MB-468, 48 h
Summary of the method: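 Adherent NCI-60 lines grown in RPMI 1640 with 5% FBS, seeded at 5000–40,000 cells/well, and preincubated 24 h at 37 °C, 5% CO2. Compound, stocked in DMSO, given either once at 10^-5 M or at five 10-fold dilutions for 48 h. Cells fixed with cold TCA (final 10%), stained with 0.4% SRB, and read at 515 nm. GI50 taken as 50% reduction in net protein increase versus time-zero and control plates.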

SK-OV-3 = assay: Cytotoxicity against human SKOV3 cells assessed as cell growth at 10^-6 M after 48 hrs by SRB assay; settings: SK-OV-3, 48 h, read-out: Activity
SW-620 [11] = assay: Cytotoxicity against human SW620 cells assessed as cell growth at 10^-7 M after 48 hrs by SRB assay; settings: SW-620, 48 h, read-out: Activity
SW-620 [12] = assay: Cytotoxicity against human SW620 cells assessed as cell growth at 10^-8 M after 48 hrs by SRB assay; settings: SW-620, 48 h, read-out: Activity

COc1ccc(-c2nn3cc(-c4ccc(O)cc4O)nc3s2)cc1
growth at 100 µM (RXF 393): -63%
growth at 10 µM (HCT-15 [1]): 32%
growth at 0.01 µM (OVCAR-4): 95%
growth at 10 µM (SW-620 [2]): 26%
growth at 0.01 µM (MDA-MB-435): 97%
growth at 0.1 µM (LOX IMVI): 94%
growth at 100 µM (HCT-15 [3]): 4%
growth at 0.01 µM (UACC-257): 92%
growth at 0.01 µM [4]: 95%
GI50 (HL-60 [5]): 3.86 µM
LC50 (HL-60 [5]): > 100 µM
TGI (HL-60 [5]): 37.4 µM
growth at 1 µM (HCC 2998): 78%
growth at 10 µM (NCI-H460): -6%
growth at 100 µM (UO-31 [6]): -10%
growth at 100 µM (MDA-MB-231 [7]): -19%
growth at 1 µM (PC-3): 65%
growth at 1 µM (HL-60 [8]): 74%
growth at 0.1 µM (SF-268): 96%
GI50 (786-0): 1.72 µM
TGI (786-0): 3.43 µM
growth at 10 µM (OVCAR-3): -7%
growth at 100 µM (ACHN): 6%
growth at 0.01 µM (UO-31 [9]): 84%
growth at 0.1 µM (MDA-MB-231 [10]): 99%
growth at 0.01 µM (NCI-H226): 94%
GI50 (MDA-MB-468): 1.5 µM
LC50 (MDA-MB-468): > 100 µM
TGI (MDA-MB-468): 17.6 µM
growth at 1 µM (SK-OV-3): 85%
growth at 0.1 µM (SW-620 [11]): 96%
growth at 0.01 µM (SW-620 [12]): 97%

COc1ccc(-c2nn3cc(-c4cccc(N)c4)nc3s2)cc1
growth at 100 µM (RXF 393): -90%
growth at 10 µM (HCT-15 [1]): 36%
growth at 0.01 µM (OVCAR-4): 92%
growth at 10 µM (SW-620 [2]): 40%
growth at 0.01 µM (MDA-MB-435): 95%
growth at 0.1 µM (LOX IMVI): 92%
growth at 100 µM (HCT-15 [3]): 1%
growth at 0.01 µM (UACC-257): 100%
growth at 0.01 µM [4]: 90%
GI50 (HL-60 [5]): 1.77 µM
LC50 (HL-60 [5]): > 100 µM
TGI (HL-60 [5]): 37.7 µM
growth at 1 µM (HCC 2998): 84%
growth at 10 µM (NCI-H460): 26%
growth at 100 µM (UO-31 [6]): -63%
growth at 100 µM (MDA-MB-231 [7]): -35%
growth at 1 µM (PC-3): 53%
growth at 1 µM (HL-60 [8]): 60%
growth at 0.1 µM (SF-268): 101%
GI50 (786-0): 4.7 µM
LC50 (786-0): 42.9 µM
TGI (786-0): 15.9 µM
growth at 10 µM (OVCAR-3): 19%
growth at 100 µM (ACHN): -53%
growth at 0.01 µM (UO-31 [9]): 86%
growth at 0.1 µM (MDA-MB-231 [10]): 81%
growth at 0.01 µM (NCI-H226): 92%
GI50 (MDA-MB-468): 1.83 µM
LC50 (MDA-MB-468): > 100 µM
TGI (MDA-MB-468): 9.32 µM
growth at 1 µM (SK-OV-3): 87%
growth at 0.1 µM (SW-620 [11]): 95%
growth at 0.01 µM (SW-620 [12]): 95%

— ChEMBL document CHEMBL2146441, “2,6-Disubstituted imidazo[2,1-b][1,3,4]thiadiazoles: search for anticancer agents” (2012)
